# Compound activity deposited in PubChem BioAssay by Broad Institute.
# The list is not random: actives were taken first. Their share in the collection is about 1.5%.
# S100A4 MyoIIA – blocks human S100A4 binding to myosin IIA peptide. P26447. S100A4/TAMRA-MyoIIA peptide fluorescence polarization. inhibition, % at 10.7 µM. 0.14% of 360,000 active. AID 652163;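 active = mean inhibition of at least 70% across replicates, with every replicate also reaching that level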
# Target sequence (P26447 whole entry, looked up): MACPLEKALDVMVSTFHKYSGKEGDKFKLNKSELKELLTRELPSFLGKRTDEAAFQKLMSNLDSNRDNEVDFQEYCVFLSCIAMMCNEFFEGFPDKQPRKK
#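 Assay system: human S100A4 monomer with TAMRA-labelled myosin IIA peptide / Buffer or medium: Calcium-containing HEPES buffer, pH 7.2 / Reagent: TAMRA-labelled myosin IIA heavy-chain peptide probe, 5 nM / Compound: one dose per compound / Timing: polarization read 5 min after assay mix addition, stable 5–60 min / Benchmarks: neutral control DMSO, positive control TFP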
# PDI turbidity – blocks human protein disulfide isomerase activity; PDI insulin aggregation turbidity, A650, 90 min; 0.052% of 350,000 active; P07237; inhibition, % at 10 µM; AID 588391;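 active = mean inhibition across replicates of 30% or more, whatever share of single replicates reach that level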
# GSIS activator – primary screen for activators of insulin secretion dependent on glucose, INS-1E cells, GLuc reporter luminescence; INS-1E GLuc reporter insulin secretion, 2-3 h; 0.61% of 370,000 active; activation, % at 16.6 µM;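 active = lowest replicate activation of at least 40%, so every replicate reaches that level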;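 note: 0% = median of neutral control wells and 100% = median of IBMX positive control wells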
# ERp5 inh – ERp5 (human) disulfide isomerase inhibition | inhibition, % at 9.99 µM | AID 651711 | Q15084 | ERp5 insulin aggregation, absorbance 650 nm, 90 min | 0.05% of 350,000 active;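 active = mean replicate inhibition above about 25%, with every replicate also reaching it, limit read from the data, passing the limit was not always enough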
# Target sequence (Q15084 whole entry, looked up): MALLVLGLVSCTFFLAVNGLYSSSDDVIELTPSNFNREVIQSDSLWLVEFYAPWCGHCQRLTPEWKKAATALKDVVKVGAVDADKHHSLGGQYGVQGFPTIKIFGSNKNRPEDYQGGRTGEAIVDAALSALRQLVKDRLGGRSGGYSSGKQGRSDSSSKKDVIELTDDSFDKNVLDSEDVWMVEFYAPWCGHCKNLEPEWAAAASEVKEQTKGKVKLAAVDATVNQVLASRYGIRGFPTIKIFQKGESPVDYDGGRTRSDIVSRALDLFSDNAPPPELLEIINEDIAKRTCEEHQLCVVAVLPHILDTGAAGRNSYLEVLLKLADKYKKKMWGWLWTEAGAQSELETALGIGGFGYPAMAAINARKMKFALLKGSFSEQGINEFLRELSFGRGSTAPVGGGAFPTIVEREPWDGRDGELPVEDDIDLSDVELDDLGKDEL
# SIRT5 inh – inhibitors of human sirtuin-5 desuccinylase | Q9NXA8 | Purified SirT5, succinyl-peptide AMC, trypsin-coupled fluorescence | inhibition, % at 15 µM | 1.1% of 330,000 active | AID 652115; in the data active = inhibition above about 15%
# Numbers without * were called inactive; / = not tested or not shown.
SMILES,S100A4 MyoIIA,PDI turbidity,GSIS activator,ERp5 inh,SIRT5 inh
CC(=O)O[C@@H]1C=C[C@@H](C#Cc2ccc(C(C)(C)C)cc2)O[C@@H]1COC(=O)NC(C)C,-8,/,-15,4,/
O=C(N/N=C\c1ccncc1)c1ccc(Br)s1,-1,-1,10,3,-1
O=C(O)c1ccc(-c2nc(-c3ccccc3)c(-c3cccs3)[nH]2)cc1,5,2,53*,1,-8
Cc1cccc(C)c1NC(=O)C1c2ccccc2Oc2ccccc21,/,-22,51*,/,/
COc1ccccc1CN(C)C(=O)C(c1ccccc1)c1ccccc1,1,-8,-44,0,-2
C[C@H](CO)N1C[C@H](C)[C@H](CN(C)Cc2ccc(Oc3ccccc3)cc2)Oc2ccc(NS(C)(=O)=O)cc2C1=O,-2,/,3,5,4
O=C(OCC(=O)N1CCN(C(=O)c2ccco2)CC1)c1ccccc1,-6,-5,3,2,-2
CC(=O)Nc1ccc(C(=O)N2CCN(C(=O)c3ccco3)CC2)cc1,-1,-2,-6,2,17*
O=C(O)c1cccc2cccc(-c3c4ccc(=O)c(O)c-4oc4c(O)c(O)ccc34)c12,4,25,/,4,37*
Cc1nc(-c2ccc(C(=O)O)cc2)cs1,/,-4,/,/,/
O=C(CSc1nnnn1-c1ccccc1)Nc1ncc(Cc2cccc(Cl)c2Cl)s1,2,4,/,-2,0
C[C@@H]1CN([C@H](C)CO)C(=O)Cc2cc(NC(=O)CCN3CCOCC3)ccc2O[C@H]1CN(C)Cc1ccc2c(c1)OCO2,123*,/,3,-11,6
C[C@H]1CN([C@@H](C)CO)C(=O)c2cc(NC(=O)Nc3cccc4ccccc34)ccc2O[C@@H]1CN(C)S(C)(=O)=O,-29,/,11,0,4
CC(C)CC#Cc1ccc([C@@H]2[C@H](CO)N3C(=O)CN(C(=O)c4cnccn4)C[C@@H]23)cc1,14,/,-3,4,1
C[C@@H]1CN([C@@H](C)CO)S(=O)(=O)c2ccc(-c3ccccc3)cc2O[C@H]1CN(C)Cc1ccccn1,8,/,-21,-3,6
COc1ccc(C2=NN(C(=O)CCC(=O)O)C(c3ccc(OC)cc3)C2)cc1 (stereo not drawn),4,17,/,1,21*
Cc1ccc(S(=O)(=O)N(C)C[C@H]2OCCCC[C@H](C)Oc3ccc(NS(=O)(=O)c4ccccc4)cc3C(=O)N([C@@H](C)CO)C[C@@H]2C)cc1,0,/,-14,-2,19*
C[C@@H]1CCCCO[C@H](CN(C)C(=O)Cc2ccccc2)[C@H](C)CN([C@H](C)CO)C(=O)c2cc(NS(=O)(=O)c3ccccc3)ccc2O1,58,/,-42,-2,16*
COc1cccc(S(=O)(=O)N(C)C[C@H]2Oc3cc(C4=CCCC4)ccc3S(=O)(=O)N([C@H](C)CO)C[C@@H]2C)c1,-6,/,14,1,3
C[C@@H]1CN([C@@H](C)CO)C(=O)c2cc(NC(=O)Cc3cn(C)c4ccccc34)ccc2O[C@H]1CN(C)Cc1ccc(C(=O)Nc2ccccc2N)cc1,-45,/,-3,-3,17*
COc1cccc(S(=O)(=O)N(C)C[C@H]2Oc3cc(C4=CCCCC4)ccc3S(=O)(=O)N([C@H](C)CO)C[C@H]2C)c1,/,/,-23,/,/
CC(C)(C)[S@](=O)N1Cc2cc(C(=O)NCc3ccncc3)nc(-c3cccc(-c4ccc(C#N)cc4)c3)c2[C@@H]1CCO,-27,/,-2,-6,/
Cc1ccc2sc(N3CCN(C(=O)c4ccc([N+](=O)[O-])o4)CC3)nc2c1C,30,-1,87*,-11,-3
O=C(NC1CCCCC1)c1ccc(S(=O)(=O)c2ccccc2)cc1,-3,5,-10,4,40*
CCCC#Cc1ccc2c(c1)[C@H]1[C@H](CCN1C(=O)C1CC1)[C@H](CO)N2,/,/,-11,/,/
SMILES,S100A4 MyoIIA,PDI turbidity,GSIS activator,ERp5 inh,SIRT5 inh
COC(=O)C1=C(C)N(Cc2ccc(Cl)cc2)C(=S)NC1c1cccc(OC)c1 (stereo not drawn),1,/,-33,-7,3
Cn1cnc(CCNC(=O)C[C@H]2CC[C@H]3[C@@H](COC[C@H](O)CN3C(=O)C3CC3)O2)c1,13,/,4,1,-2
CC(=O)Nc1ccc(NC(=O)CNC(=O)c2sc3ccccc3c2Cl)cc1,-5,12,9,-4,0
O=C1Nc2ccccc2-c2nnnn2C1N1CCCC1 (stereo not drawn),-1,/,28,4,18*
O=S(=O)(c1cccs1)N1CCCCN2[C@H](CO)[C@H](c3ccc(C4=CCCCC4)cc3)[C@H]2C1,-5,/,/,-2,20*
Cc1ccc(/C=N/NC(=O)CNC(=O)COc2ccccc2)cc1,-1,10,/,-4,0
COC(=O)C[C@@H]1C[C@@H]2c3cc(NC(=O)Cc4ccncc4)ccc3O[C@@H]2[C@H](CO)O1,-65,/,-1,36*,5
Cc1noc(C)c1NC(=O)Nc1ccc2c(c1)C(=O)N([C@@H](C)CO)C[C@H](C)[C@@H](CN(C)CC1CCCCC1)OCCCC[C@H](C)O2,5,/,15,1,0
CCCCCCCCCCCCCCCC[n+]1ccc(C(N)=O)cc1,/,-17,15,/,/
CCC[C@H]1CC(=O)C=C(c2ccsc2)ON1C(=O)OC(C)(C)C,-4,4,-14,-3,21*
COc1ccc(CN(CCC(c2ccccc2)c2ccc(OC(C)C)cc2)C(=O)CCl)cc1OC (stereo not drawn),-11,86*,-25,/,/
O=C(CCN1C(=O)S/C(=C/c2ccccc2)C1=O)Nc1ccc(C(=O)O)c(O)c1,-2,-2,5,0,4
CCCN1C(C)C(C(=O)OCC)=CN(Cc2ccc(Br)cc2)S1(=O)=O (stereo not drawn),0,-5,-25,4,32*
CCOc1ccc2nc(NC(=O)CS(=O)(=O)c3ccc(C)cc3)sc2c1,-1,-12,-2,-1,32*
Cc1ccc(C(=O)Nc2cccc(C(=O)N/N=C/c3ccc(F)cc3)c2)cc1,-1,5,101*,-1,2
CC(C)CC#Cc1ccc2c(c1)O[C@@H](CN(C)C(=O)c1cccc(F)c1)[C@@H](C)CN([C@@H](C)CO)S2(=O)=O,-8,/,-15,-4,5
Cc1cccc(NC(=O)Cn2c(=O)n(CC3CCCO3)c(=O)c3ccccc32)c1 (stereo not drawn),4,-7,-15,3,-1
